Assay [1] addresses T1, Phospholipase A2, membrane associated (Homo sapiens, UniProt P14555).
T1 sequence (P14555 whole entry): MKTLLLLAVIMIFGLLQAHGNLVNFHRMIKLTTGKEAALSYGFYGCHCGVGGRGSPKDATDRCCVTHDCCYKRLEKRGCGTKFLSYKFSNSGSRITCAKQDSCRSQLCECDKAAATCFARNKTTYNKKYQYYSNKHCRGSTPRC
Briefly: Inhibition of human nonpancreatic secretory Phospholipase A2 through chromogenic assay.

The nature of assay [2]: Mole fraction of the IC50 concentration of compound divided by the total lipid concentration (1230 uM) in a chromogenic assay. In kind it is functional.
The target in assay [3] is T2, Phospholipase A2 (Homo sapiens, UniProt P04054). Briefly: Compound was evaluated to inhibit human secretory pancreatic Phospholipase A2.
T2 sequence (P04054 whole entry): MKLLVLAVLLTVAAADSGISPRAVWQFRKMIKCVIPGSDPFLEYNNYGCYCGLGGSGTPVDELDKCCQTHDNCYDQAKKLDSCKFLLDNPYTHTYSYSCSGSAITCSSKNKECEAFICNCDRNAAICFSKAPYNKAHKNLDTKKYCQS
The species entered for assay [4] is Cavia porcellus. Briefly: Inhibition of Phospholipase A2 induced contraction of GP lung tissue. In kind it is functional. The gist of the method: (§1)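 Guinea pig lung pleural strips were contracted with either hnps-PLA2 or arachidonic acid, the latter serving as the control challenge for selectivity. Antagonism is given as KB.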
Assay [5] is described as follows: Mole fraction is the IC50 concentration divided by the total lipid concentration (4000 uM) in DOC/PC assay. It counts as functional. In short, it runs like this:
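The value is a mole fraction: the DOC/PC assay IC50 (3 nM hnps-PLA2; 3 mM DOC/1 mM [14C]PC micelles; 1 h at 40 °C; released [14C]oleic acid counted) divided by the total lipid concentration of 4000 µM.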

For assay [6], the species on record is Cavia porcellus. Kind of assay: Inhibition Arachidonic acid(AA) induced contraction of GP lung tissue. It counts as functional. In short, it runs like this:
as §1

Assay [7] concerns the target T2, Phospholipase A2. Kind of assay: Compound was tested for inhibition of human secreted pancreatic PLA2.
Assay [8] deals with T1, Phospholipase A2, membrane associated. Kind of assay: Inhibition of human nonpancreatic secretory Phospholipase A2 through DOC/PC assay. In short, it runs like this:
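hnps-PLA2 (10 ng per tube; 3 nM) was preincubated with test compound in DMSO in pH 8 Tris buffer with 0.2 M NaCl, 2 mM CaCl2 and fatty-acid-free BSA. The substrate was sonicated mixed micelles (final 3 mM deoxycholate/1 mM PC) with [14C]-palmitoyl-oleoyl-PC. Reactions ran 1 h at 40 °C and were stopped with Dole reagent. Released [14C]oleic acid was extracted with heptane/silica and counted. IC50 was calculated against diluent controls.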

Assay [9] has the same target. Kind of assay: Compound was evaluated to inhibit human nonpancreatic secretory Phospholipase A2 through chromogenic assay. It counts as functional. In short, it runs like this:
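Chromogenic hnps-PLA₂ hydrolysis assay with 16 nM enzyme and 1.23 mM (1230 µM) total lipid substrate. IC₅₀ was determined, and the mole-fraction value is the IC₅₀ divided by the total lipid concentration.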

Assay [10] concerns the target T3, Phospholipase A2, major isoenzyme (Sus scrofa, UniProt P00592). Kind of assay: Compound was tested for inhibition of porcine secretory pancreatic Phospholipase A2.
The target of assay [11] is T2, Phospholipase A2. Kind of assay: Compound was tested for inhibition of human secretory pancreatic Phospholipase A2.
The target of assay [12] is T3, Phospholipase A2, major isoenzyme. Briefly: Compound was tested for inhibition of porcine secretory pancreatic PLA2.
Assay [13] concerns the target T2, Phospholipase A2. Briefly: Compound was tested for inhibition of human secretory pancreatic PLA2.
Assay [14] addresses T3, Phospholipase A2, major isoenzyme. Briefly: Compound was tested for inhibition of porcine secreted pancreatic PLA2.

Experimental findings from ChEMBL document CHEMBL1129458, “Indole inhibitors of human nonpancreatic secretory phospholipase A2. 3. Indole-3-glyoxamides” (J Med Chem, 1996) are described below.

SMILES strings stand for the structures.

T3 sequence (P00592 whole entry): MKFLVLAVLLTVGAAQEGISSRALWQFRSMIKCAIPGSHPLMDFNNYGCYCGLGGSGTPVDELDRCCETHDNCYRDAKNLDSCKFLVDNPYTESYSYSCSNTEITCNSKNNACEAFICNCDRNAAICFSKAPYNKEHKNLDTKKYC

On to `Cc1c(C(=O)C(N)=O)c2c(/C=C/C(=O)O)cccc2n1Cc1ccccc1`, for which the IC50 was 46000 nM in assay [1] and more than 100000 nM against Phospholipase A2 [3]. Besides, in [2], the Mole fraction came to 0.036.

As to `Cc1c(C(=O)C(N)=O)c2c(CCC(=O)O)cccc2n1Cc1ccccc1`, the figures for the half-maximal inhibitory concentration (IC50) (in assay [1]; against Phospholipase A2 [3]) were 145 nM and more than 100000 nM, respectively. Further, in the assay listed under Cavia porcellus [4], the KB was 0.614 µM. Further, the Mole fraction in assay [2] worked out at 0.00012.

As to `CCCCCCCCn1c(C)c(C(=O)C(N)=O)c2c(OCC(=O)O)cccc21`, the Mole fraction in assay [5] came out at 4.5e-06; in assay [2], 6.5e-06. Moreover, the half-maximal inhibitory concentration (IC50) in assay [1] was determined as 8 nM; against Phospholipase A2 [7], 780 nM; in assay [8] it was 18 nM. This compound also had a KB in the assay listed under Cavia porcellus [4] of 0.061 µM. This compound yielded an ED50 in the assay filed under Cavia porcellus [6] of more than 30000 nM.

For `CCc1c(C(=O)C(N)=O)c2c(OCC(=O)O)cccc2n1S(=O)(=O)c1ccccc1`, the KB in the assay filed under Cavia porcellus [4] came out at 0.316 µM. For the same compound, in [2], the Mole fraction was found to be 2.3e-05. For the same compound, in [9], half-maximal inhibition (IC50) was put at 28 nM.

On to `Cc1c(C(=O)C(N)=O)c2c(OCC(=O)O)cccc2n1Cc1ccccc1-c1ccccc1`, for which the Mole fraction in [5] turned out to be 7.5e-07; in assay [2] it was 5e-06. Moreover, the IC50 was 6 nM in assay [1], 97 nM in assay [10], 3 nM in assay [8] and 364 nM against Phospholipase A2 [11]. In addition, in the assay listed under Cavia porcellus [4], the KB amounted to 0.068 µM. For the same compound, in the assay listed under Cavia porcellus [6], the ED50 was more than 10000 nM.

With `CCc1c(C(=O)C(N)=O)c2c(OCC(=O)O)cccc2n1Cc1ccccc1` [VARESPLADIB], the Mole fraction in [5] worked out at 1.8e-06; in [2] it was 7.3e-06. The compound also returned a KB in the assay listed under Cavia porcellus [4] of 0.083 µM. Also, the ED50 in the assay listed under Cavia porcellus [6] was more than 30000 nM. The IC50 in assay [12] came to 48 nM; on Phospholipase A2 [11], 228 nM.

For the compound `CCc1c(C(=O)C(N)=O)c2c(OCC(=O)O)cccc2n1Cc1cccc(Cl)c1`, the figures for the Mole fraction in assay [5] and in assay [2] were 6.3e-06 and 5.8e-06, respectively. Moreover, the IC50 in [1] was found to be 7 nM; at Phospholipase A2 [13], 390 nM; in [14] it was 3 nM; in assay [8], 25 nM. Besides, in the assay filed under Cavia porcellus [4], the KB amounted to 0.11 µM. In the assay listed under Cavia porcellus [6], the ED50 is 5000 nM.

For orientation: IC50 means the concentration needed to halve the response being measured. Read a high IC50 as a need for much substance.
